One data set can be described thus: Solubility in DMSO. It counts as physicochemical. The settings on record: at 100 μM in DMSO.
Data set [1] has as its system S. epidermidis ATCC 12228. Briefly: Bacterial growth assay, S. epidermidis. The settings on record: 100 μM, after 6 h. It counts as cell-based, Staphylococcus epidermidis. Summed up:
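Overnight culture at 37 °C and 300 rpm in 1% peptone, 1% beef extract, 0.5% NaCl (pH 7.1), diluted 15×. Grown at 37 °C and 300 rpm with test compound at 100 μM, 0.3% DMSO (negative control) or ampicillin 100 μg/mL (positive control). A595 read at 6 h. Four independent experiments, mean ± SEM, Bonferroni all-pair comparison.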

For a further data set, the system named is E. coli BL21. Description: Bacterial growth assay, E. coli BL21. It is filed as cell-based. The settings on record: 100 μM, 4 and 8 h. Summed up:
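E. coli BL21 grown overnight at 37 °C and 300 rpm in 0.5% yeast extract, 1% tryptone, 0.5% NaCl (pH 7.0), then diluted 10×. Grown at 37 °C and 300 rpm with test compound at 100 μM, 0.3% DMSO (negative control) or ampicillin 100 μM (positive control). A595 read at 4, 6 and 8 h. Four independent experiments, mean ± SEM, Dunnett's test.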

The test system of a further data set is E. coli JM109. Briefly: Bacterial growth assay, E. coli JM109. It is filed as cell-based. The settings on record: data not shown. The method in brief:
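JM109 culture handled as follows: overnight growth at 37 °C, 300 rpm, in 0.5% yeast extract/1% tryptone/0.5% NaCl medium (pH 7.0), then 10× dilution. Incubated at 37 °C, 300 rpm, in medium with test compound, 0.3% DMSO as negative control or ampicillin as positive control. Culture absorbance at 595 nm read after 4, 6 and 8 h.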

A further data set concerns MDCK cells. Briefly: Mammalian cells growth/toxicity assay. It is filed as cell-based, Canine. To be noted: 30 μM, 1 day. Summed up:
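MDCK cells kept in DMEM with 10% FBS, penicillin/streptomycin and 2 mM L-glutamine. Seeded at 5.0 × 10^3 cells/well for 6 h (37 °C, 5% CO2), then starved overnight in 0.25% FBS DMEM. Exposed for 1 day to test compound at 30 μM or ampicillin 30 μM (negative control). CCK-8 added; A450 of WST-8 formazan read after 3 h. Four independent experiments, mean ± SEM, Dunnett's test.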

The test system of another data set is SH-SY5Y cells. Description: Mammalian cells growth/toxicity assay. It is filed as cell-based, human. To be noted: data not shown; 2 days.
The next data set concerns the target wild-type saDHFR (Staphylococcus aureus, UniProt P0A017). Briefly: S. aureus DHFR enzymatic assay. It counts as biochemical.

Sequence of wild-type saDHFR (P0A017 whole entry): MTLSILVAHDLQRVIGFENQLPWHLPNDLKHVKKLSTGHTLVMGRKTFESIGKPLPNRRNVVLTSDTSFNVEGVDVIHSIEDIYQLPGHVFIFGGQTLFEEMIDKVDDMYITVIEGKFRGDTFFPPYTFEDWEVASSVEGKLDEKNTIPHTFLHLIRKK

In the case of `Cc1ccc(CN2C(=O)C(=C3SC(=S)N(CC(=O)O)C3=O)c3ccccc32)cc1` [KBS2, {5-[1-(4-methylbenzyl)-2-oxo-1,2-dihydro-3H-indol-3-ylidene]-4-oxo-2-thioxo-1,3-thiazolidin-3-yl}acetic acid], the “Solubility in DMSO” value in the data set “Solubility in DMSO” is given as “not soluble”.
On to `O=C(O)CN1C(=O)C(=C2C(=O)N(Cc3ccccc3Cl)c3ccccc32)SC1=S` [KBS3, {5-[1-(2-chlorobenzyl)-2-oxo-1,2-dihydro-3H-indol-3-ylidene]-4-oxo-2-thioxo-1,3-thiazolidin-3-yl}acetic acid], for which the “Inhibitory effect on the growth of S. epidermidis” value in data set [1] was “significant inhibitory effects”. Further, the “Inhibitory effect on the growth of E. coli BL21” value in the data set on E. coli BL21 is “no inhibitory effects”. The “Inhibitory effect on the growth of E. coli JM109” value in the data set on E. coli JM109 is on record as “no inhibitory effects”. Besides, the “Toxic effects on MDCK cells” value in the data set with MDCK cells is listed as “did not exhibit toxic effects”. For the same compound, in the data set with SH-SY5Y cells, the “Cell death induced in SH-SY5Y cells” value was 35.4–52.1%.
`O=C(O)CN1C(=O)C(=C2C(=O)N(Cc3ccc(Cl)cc3)c3ccccc32)SC1=S` [KB1, {5-[1-(4-chlorobenzyl)-2-oxo-1,2-dihydro-3H-indol-3-ylidene]-4-oxo-2-thioxo-1,3-thiazolidin-3-yl}acetic acid]: the “Inhibitory effect on the growth of S. epidermidis” value in data set [1] is on record as “strong inhibitory effects”. Moreover, the “Inhibitory effect on the growth of E. coli BL21” value in the data set with E. coli BL21 was “did not show inhibitory effects”. The “Inhibitory effect on the growth of E. coli JM109” value in the data set on E. coli JM109 is listed as “did not show inhibitory effects”. The “Toxic effects on MDCK cells” value with MDCK cells was “did not show any toxic effects”. In addition, the “Cell death induced in SH-SY5Y cells” value in the data set on SH-SY5Y cells turned out to be 43.3%.
In the case of `CCOCCCN1C(=O)C(=C2C(=O)N(Cc3ccc(Cl)cc3)c3ccccc32)SC1=S` [KBS5, 1-(4-chlorobenzyl)-3-[3-(3-ethoxypropyl)-4-oxo-2-thioxo-1,3-thiazolidin-5-ylidene]-1,3-dihydro-2H-indol-2-one], the “Inhibitory effect on the growth of S. epidermidis” value in data set [1] is “inactive”.
For orientation: IC50 means the concentration that inhibits the measured activity by half. Low readings indicate greater potency in that assay, high ones weaker potency in that assay. Take `O=C(O)CCCN1C(=O)C(=C2C(=O)N(Cc3ccc(Cl)cc3)c3ccccc32)SC1=S` [KBS1, 4-{5-[1-(4-chlorobenzyl)-2-oxo-1,2-dihydro-3H-indol-3-ylidene]-4-oxo-2-thioxo-1,3-thiazolidin-3-yl}butanoic acid]: in data set [1], the “Inhibitory effect on the growth of S. epidermidis” value is reported as “significant inhibitory effects”. The “Inhibitory effect on the growth of E. coli BL21” value in the data set on E. coli BL21 was “no inhibitory effects”. The “Inhibitory effect on the growth of E. coli JM109” value in the data set on E. coli JM109 is “no inhibitory effects”. Further, the “Toxic effects on MDCK cells” value in the data set on MDCK cells was “weak toxic effect”. Moreover, the “Cell death induced in SH-SY5Y cells” value with SH-SY5Y cells was 35.4–52.1%. Moreover, the IC50 against wild-type saDHFR is 460 ± 170 nM.
As to `O=C(O)CCN1C(=O)C(=C2C(=O)N(Cc3ccc(F)cc3)c3ccccc32)SC1=S` [KBS4, 3-{5-[1-(4-fluorobenzyl)-2-oxo-1,2-dihydro-3H-indol-3-ylidene]-4-oxo-2-thioxo-1,3-thiazolidin-3-yl}propanoic acid], in data set [1], the “Inhibitory effect on the growth of S. epidermidis” value is reported as “significant inhibitory effects”. Further, the “Inhibitory effect on the growth of E. coli BL21” value in the data set with E. coli BL21 is “no inhibitory effects”. Also, in the data set with E. coli JM109, the “Inhibitory effect on the growth of E. coli JM109” value is “no inhibitory effects”. Besides, the “Toxic effects on MDCK cells” value in the data set on MDCK cells is “did not exhibit toxic effects”. For the same compound, the “Cell death induced in SH-SY5Y cells” value with SH-SY5Y cells is 35.4–52.1%.

The record behind these values is article PMC4334291 (Journal of Chemical Information and Modeling, 2014).
